{"source": "ChEMBL document CHEMBL3098111", "about": "“Discovery of 2,5-diarylnicotinamides as selective orexin-2 receptor antagonists (2-SORAs)” (Bioorg Med Chem Lett, 2013)", "key": {"[1]": {"target": "Estrogen receptor (Homo sapiens) (UniProt P03372)", "sequence (P03372 whole entry)": "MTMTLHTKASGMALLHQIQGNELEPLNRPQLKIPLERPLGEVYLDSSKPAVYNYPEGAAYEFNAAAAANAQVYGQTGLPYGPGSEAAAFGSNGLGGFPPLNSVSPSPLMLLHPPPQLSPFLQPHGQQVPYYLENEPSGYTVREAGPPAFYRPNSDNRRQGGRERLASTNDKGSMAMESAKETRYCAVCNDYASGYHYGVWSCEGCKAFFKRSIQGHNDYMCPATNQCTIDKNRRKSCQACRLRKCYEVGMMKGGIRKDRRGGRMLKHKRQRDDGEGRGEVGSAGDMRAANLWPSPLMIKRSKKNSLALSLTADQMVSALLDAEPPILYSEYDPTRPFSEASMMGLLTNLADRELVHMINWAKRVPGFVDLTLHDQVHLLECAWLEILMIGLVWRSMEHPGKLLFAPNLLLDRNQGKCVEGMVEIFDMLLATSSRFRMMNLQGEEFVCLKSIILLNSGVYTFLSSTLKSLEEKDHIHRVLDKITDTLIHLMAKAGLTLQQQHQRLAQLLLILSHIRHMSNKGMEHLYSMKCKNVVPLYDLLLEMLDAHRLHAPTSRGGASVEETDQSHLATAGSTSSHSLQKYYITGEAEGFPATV", "test": "Inhibition of human ERalpha receptor at 10 uM relative to control"}, "[2]": {"target": "Endothelin-1 receptor (Homo sapiens) (UniProt P25101)", "sequence (P25101 whole entry)": "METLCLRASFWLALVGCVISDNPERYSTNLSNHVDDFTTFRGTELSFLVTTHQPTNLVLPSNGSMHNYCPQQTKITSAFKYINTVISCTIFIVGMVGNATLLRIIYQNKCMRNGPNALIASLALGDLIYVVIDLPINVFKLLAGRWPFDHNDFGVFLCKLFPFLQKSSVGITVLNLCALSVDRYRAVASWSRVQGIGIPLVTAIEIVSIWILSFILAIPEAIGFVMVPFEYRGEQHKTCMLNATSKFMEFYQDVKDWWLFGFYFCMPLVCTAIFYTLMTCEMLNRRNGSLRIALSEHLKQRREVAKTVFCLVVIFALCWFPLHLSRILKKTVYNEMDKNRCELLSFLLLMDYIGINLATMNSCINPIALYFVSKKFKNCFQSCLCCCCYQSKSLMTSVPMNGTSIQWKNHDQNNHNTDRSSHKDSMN", "test": "Inhibition of human ETA receptor at 10 uM relative to control"}, "D(3) dopamine receptor": {"target": "D(3) dopamine receptor (Homo sapiens, UniProt P35462)", "test": "Inhibition of human dopamine D3 receptor at 1 uM relative to control"}, "[3]": {"target": "Gastrin/cholecystokinin type B receptor (Homo sapiens) (UniProt P32239)", "test": "Inhibition of human CCKB receptor at 10 uM relative to control"}, "[4]": {"target": "C-C chemokine receptor type 5 (Homo sapiens) (UniProt P51681)", "sequence (P51681 whole entry, looked up)": "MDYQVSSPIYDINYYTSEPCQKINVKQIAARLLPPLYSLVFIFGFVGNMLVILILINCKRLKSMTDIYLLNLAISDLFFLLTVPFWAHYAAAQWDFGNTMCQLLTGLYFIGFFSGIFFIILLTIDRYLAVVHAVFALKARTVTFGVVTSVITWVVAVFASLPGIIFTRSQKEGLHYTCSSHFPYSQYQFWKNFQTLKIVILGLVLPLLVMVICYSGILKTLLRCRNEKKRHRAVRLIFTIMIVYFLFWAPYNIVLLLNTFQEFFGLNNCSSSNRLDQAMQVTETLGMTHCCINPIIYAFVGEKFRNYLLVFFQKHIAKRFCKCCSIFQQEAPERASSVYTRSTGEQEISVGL", "test": "Inhibition of human CCR5 at 10 uM relative to control"}, "[5]": {"target": "Cannabinoid receptor 2 (Homo sapiens) (UniProt P34972)", "sequence (P34972 whole entry)": "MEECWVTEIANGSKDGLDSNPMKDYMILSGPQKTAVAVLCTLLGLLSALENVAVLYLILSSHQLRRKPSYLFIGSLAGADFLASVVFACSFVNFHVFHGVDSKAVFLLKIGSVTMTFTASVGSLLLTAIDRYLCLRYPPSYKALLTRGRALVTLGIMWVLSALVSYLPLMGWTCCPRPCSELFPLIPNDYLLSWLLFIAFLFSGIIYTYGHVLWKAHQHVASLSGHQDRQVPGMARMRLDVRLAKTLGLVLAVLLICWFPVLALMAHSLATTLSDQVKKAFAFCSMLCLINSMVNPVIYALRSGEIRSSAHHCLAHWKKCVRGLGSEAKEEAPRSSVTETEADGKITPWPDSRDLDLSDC", "test": "Inhibition of human CB2 receptor at 10 uM relative to control"}, "Rattus norvegicus [6]": {"species_on_record": "Rattus norvegicus", "test": "Inhibition of rat N-type calcium channel at 10 uM relative to control"}, "[7]": {"target": "Calcitonin receptor (Homo sapiens) (UniProt P30988)", "sequence (P30988 whole entry)": "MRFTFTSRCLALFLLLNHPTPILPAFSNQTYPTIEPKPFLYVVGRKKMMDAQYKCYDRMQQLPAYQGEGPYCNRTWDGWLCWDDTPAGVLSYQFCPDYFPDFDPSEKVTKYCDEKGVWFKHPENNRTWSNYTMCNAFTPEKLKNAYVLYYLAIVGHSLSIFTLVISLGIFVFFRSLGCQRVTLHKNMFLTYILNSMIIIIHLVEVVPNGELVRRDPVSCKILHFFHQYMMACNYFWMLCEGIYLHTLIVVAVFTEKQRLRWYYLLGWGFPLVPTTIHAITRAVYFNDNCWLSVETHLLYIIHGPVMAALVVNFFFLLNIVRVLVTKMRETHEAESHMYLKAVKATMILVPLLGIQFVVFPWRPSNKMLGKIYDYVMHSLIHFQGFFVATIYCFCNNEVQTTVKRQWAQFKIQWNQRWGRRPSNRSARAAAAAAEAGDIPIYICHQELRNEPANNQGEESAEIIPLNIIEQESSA", "test": "Inhibition of human calcitonin receptor at 10 uM relative to control"}, "[8]": {"target": "Adrenergic receptor alpha-2 (Rattus norvegicus) (UniProt P22086+P19328+P22909)", "test": "Inhibition of rat alpha2 adrenergic receptor at 10 uM relative to control"}, "[9]": {"target": "Adenosine receptor A3 (Homo sapiens) (UniProt P0DMS8)", "test": "Inhibition of human adenosine A3 receptor at 10 uM relative to control"}, "[10]": {"target": "Adenosine receptor A2a (Homo sapiens) (UniProt P29274)", "sequence (P29274 whole entry)": "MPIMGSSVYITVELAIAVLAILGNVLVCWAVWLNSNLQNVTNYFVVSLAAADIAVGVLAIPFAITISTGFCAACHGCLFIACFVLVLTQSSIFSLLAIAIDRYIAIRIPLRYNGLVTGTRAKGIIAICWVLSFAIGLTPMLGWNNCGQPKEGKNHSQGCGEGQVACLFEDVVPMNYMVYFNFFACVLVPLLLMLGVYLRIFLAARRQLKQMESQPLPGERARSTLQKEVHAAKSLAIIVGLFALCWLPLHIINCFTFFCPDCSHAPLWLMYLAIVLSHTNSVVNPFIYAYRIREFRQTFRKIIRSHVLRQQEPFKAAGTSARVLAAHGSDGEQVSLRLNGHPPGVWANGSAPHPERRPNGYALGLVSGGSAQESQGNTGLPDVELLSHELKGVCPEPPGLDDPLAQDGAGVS", "test": "Inhibition of human adenosine A2A receptor at 10 uM relative to control"}, "[11]": {"target": "Mitogen-activated protein kinase 3 (Homo sapiens) (UniProt P27361)", "test": "Inhibition of human MAPK3 at 100 uM relative to control"}, "[12]": {"target": "cGMP-specific 3',5'-cyclic phosphodiesterase (Homo sapiens) (UniProt O76074)", "test": "Inhibition of human PDE5 at 100 uM relative to control"}, "[13]": {"target": "Phosphodiesterase 4 (Homo sapiens) (UniProt P27815+Q08499+Q07343+Q08493)", "test": "Inhibition of human PDE4 at 100 uM relative to control", "assay_type": "protein assay"}, "[14]": {"target": "Phosphodiesterase 3 (Homo sapiens) (UniProt Q14432+Q13370)", "test": "Inhibition of human PDE3 at 100 uM relative to control", "assay_type": "protein assay"}, "[15]": {"target": "Macrophage metalloelastase (Homo sapiens) (UniProt P39900)", "sequence (P39900 106-470 limits assumed)": "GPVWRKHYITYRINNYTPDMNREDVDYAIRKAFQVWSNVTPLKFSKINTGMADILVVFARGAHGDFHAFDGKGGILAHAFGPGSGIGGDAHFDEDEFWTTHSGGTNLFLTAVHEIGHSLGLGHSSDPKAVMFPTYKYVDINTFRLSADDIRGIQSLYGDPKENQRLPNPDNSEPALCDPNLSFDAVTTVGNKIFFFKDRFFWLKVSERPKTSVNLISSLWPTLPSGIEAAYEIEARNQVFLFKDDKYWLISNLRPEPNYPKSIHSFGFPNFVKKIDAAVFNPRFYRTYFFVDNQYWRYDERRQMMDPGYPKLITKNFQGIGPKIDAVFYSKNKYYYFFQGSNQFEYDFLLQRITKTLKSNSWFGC", "test": "Inhibition of human MMP-12 at 10 uM relative to control"}, "Homo sapiens": {"species_on_record": "Homo sapiens", "test": "Selectivity ratio of Ki for human orexin-1 receptor to Ki for human orexin-2 receptor", "method_in_brief": "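Radioligand binding: a high-affinity radioligand was bound to membranes from human cells overexpressing OX1R or OX2R, and inhibition of that binding was measured and expressed as Ki. The ratio is the OX1R Ki divided by the OX2R Ki.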"}, "[16]": {"target": "Vasopressin V1a receptor (Homo sapiens) (UniProt P37288)", "sequence (P37288 whole entry, looked up)": "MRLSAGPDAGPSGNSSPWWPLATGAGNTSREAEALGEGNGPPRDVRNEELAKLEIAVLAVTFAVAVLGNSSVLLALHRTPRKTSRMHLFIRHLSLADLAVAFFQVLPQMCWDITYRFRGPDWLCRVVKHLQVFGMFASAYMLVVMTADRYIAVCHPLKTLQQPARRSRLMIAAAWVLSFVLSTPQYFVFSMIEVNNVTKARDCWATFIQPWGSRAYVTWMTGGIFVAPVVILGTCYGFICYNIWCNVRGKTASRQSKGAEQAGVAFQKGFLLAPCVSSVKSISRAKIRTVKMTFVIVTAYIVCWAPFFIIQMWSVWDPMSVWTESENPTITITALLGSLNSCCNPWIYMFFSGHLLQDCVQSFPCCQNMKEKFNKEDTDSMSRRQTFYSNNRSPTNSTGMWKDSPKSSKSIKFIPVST", "test": "Inhibition of human V1A receptor at 10 uM relative to control"}, "Oryctolagus cuniculus": {"species_on_record": "Oryctolagus cuniculus", "test": "Inhibition of rabbit monoamine transporter at 1 uM relative to control"}, "[17]": {"target": "Sodium-dependent dopamine transporter (Homo sapiens) (UniProt Q01959)", "test": "Inhibition of human DAT at 10 uM relative to control"}, "[18]": {"target": "Somatostatin receptor type 4 (Homo sapiens) (UniProt P31391)", "sequence (P31391 whole entry)": "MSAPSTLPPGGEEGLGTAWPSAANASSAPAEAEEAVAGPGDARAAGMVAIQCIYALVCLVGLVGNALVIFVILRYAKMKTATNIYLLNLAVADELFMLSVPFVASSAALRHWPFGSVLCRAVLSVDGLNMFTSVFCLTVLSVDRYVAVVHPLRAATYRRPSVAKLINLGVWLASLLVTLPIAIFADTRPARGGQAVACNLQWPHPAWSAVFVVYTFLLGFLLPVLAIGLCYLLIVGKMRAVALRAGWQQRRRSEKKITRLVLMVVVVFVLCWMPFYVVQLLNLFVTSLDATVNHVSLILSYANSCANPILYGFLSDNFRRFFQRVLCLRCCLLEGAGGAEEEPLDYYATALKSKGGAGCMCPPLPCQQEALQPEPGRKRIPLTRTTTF", "test": "Inhibition of human SST4 receptor at 10 uM relative to control"}, "[19]": {"target": "Somatostatin receptor type 2 (Homo sapiens) (UniProt P30874)", "test": "Inhibition of human SST2 receptor at 10 uM relative to control"}, "[20]": {"target": "5-hydroxytryptamine receptor 4 (Cavia porcellus) (UniProt O70528)", "test": "Inhibition of guinea pig 5-HT4 receptor at 10 uM relative to control"}, "[21]": {"target": "5-hydroxytryptamine receptor 2B (Homo sapiens, UniProt P41595)", "test": "Inhibition of human 5-HT2B receptor at 10 nM relative to control"}, "[22]": {"target": "T1, 5-hydroxytryptamine receptor 1A (Homo sapiens) (UniProt P08908)", "T1 sequence (whole entry)": "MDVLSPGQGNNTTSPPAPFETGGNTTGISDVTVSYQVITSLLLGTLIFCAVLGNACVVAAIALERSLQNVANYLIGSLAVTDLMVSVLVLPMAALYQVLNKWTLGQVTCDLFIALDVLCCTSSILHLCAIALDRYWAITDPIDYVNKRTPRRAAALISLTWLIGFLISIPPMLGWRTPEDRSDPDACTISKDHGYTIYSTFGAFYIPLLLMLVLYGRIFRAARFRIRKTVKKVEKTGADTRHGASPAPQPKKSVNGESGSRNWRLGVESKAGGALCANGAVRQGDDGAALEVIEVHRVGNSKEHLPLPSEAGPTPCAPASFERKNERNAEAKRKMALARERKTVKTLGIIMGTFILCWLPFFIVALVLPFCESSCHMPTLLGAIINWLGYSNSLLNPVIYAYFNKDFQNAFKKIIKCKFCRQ", "test": "Inhibition of human 5-HT1A receptor at 1 uM relative to control"}, "[23]": {"target": "Prostacyclin receptor (Homo sapiens) (UniProt P43119)", "sequence (P43119 whole entry)": "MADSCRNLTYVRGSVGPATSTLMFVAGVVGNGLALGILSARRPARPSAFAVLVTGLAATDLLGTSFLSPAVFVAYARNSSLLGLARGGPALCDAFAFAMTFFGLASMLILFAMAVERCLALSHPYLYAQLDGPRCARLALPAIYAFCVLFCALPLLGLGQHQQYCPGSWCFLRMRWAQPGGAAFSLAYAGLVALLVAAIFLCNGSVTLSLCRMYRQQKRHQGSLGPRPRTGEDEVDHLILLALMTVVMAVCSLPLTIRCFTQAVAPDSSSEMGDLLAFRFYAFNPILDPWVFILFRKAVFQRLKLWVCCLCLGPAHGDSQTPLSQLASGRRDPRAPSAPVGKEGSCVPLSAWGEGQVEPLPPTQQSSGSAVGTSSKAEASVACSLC", "test": "Inhibition of human prostanoid IP receptor at 10 uM relative to control"}, "[24]": {"target": "Peroxisome proliferator-activated receptor gamma (Homo sapiens) (UniProt P37231)", "test": "Inhibition of human PPARgamma at 10 uM relative to control"}, "[25]": {"target": "Small conductance calcium-activated potassium channel (Rattus norvegicus) (UniProt P70604+P70606+P70605)", "test": "Inhibition of rat potassium channel [SKCA] at 10 uM relative to control", "assay_type": "protein assay"}, "[26]": {"target": "Platelet-activating factor receptor (Homo sapiens) (UniProt P25105)", "test": "Inhibition of human PAF receptor at 10 uM relative to control"}, "[27]": {"target": "Muscarinic acetylcholine receptor M4 (Homo sapiens) (UniProt P08173)", "sequence (P08173 whole entry)": "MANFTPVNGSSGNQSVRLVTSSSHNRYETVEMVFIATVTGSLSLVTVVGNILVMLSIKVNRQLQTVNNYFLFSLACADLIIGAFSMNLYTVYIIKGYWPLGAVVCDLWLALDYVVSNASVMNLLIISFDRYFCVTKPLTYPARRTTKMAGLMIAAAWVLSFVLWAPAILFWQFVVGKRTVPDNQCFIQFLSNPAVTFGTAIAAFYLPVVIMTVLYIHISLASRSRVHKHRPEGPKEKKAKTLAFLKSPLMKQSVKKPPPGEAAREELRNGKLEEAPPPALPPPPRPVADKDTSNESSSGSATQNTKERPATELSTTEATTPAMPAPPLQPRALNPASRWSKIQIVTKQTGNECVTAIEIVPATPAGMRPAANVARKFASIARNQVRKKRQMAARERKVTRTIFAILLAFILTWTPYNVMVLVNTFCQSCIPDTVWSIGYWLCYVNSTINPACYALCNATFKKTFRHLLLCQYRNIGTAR", "test": "Inhibition of human muscarinic M4 receptor at 10 uM relative to control"}, "[28]": {"target": "Muscarinic acetylcholine receptor M1 (Homo sapiens) (UniProt P11229)", "test": "Inhibition of human muscarinic M1 receptor at 10 uM relative to control"}, "[29]": {"target": "Melanocortin receptor 4 (Homo sapiens) (UniProt P32245)", "test": "Inhibition of human MC4 receptor at 10 uM relative to control"}, "Rattus norvegicus [30]": {"species_on_record": "Rattus norvegicus", "test": "Inhibition of rat glutamate receptor at 10 uM relative to control"}, "[31]": {"target": "Glutamate NMDA receptor (Rattus norvegicus) (UniProt P35439+Q00959+Q00960+Q00961+Q62645+Q8VHN2+Q9R1M7)", "test": "Inhibition of rat NMDA receptor agonist binding site at 10 uM relative to control", "assay_type": "protein-complex assay"}, "[32]": {"target": "Galanin receptor type 2 (Homo sapiens) (UniProt O43603)", "test": "Inhibition of human GAL2 receptor at 10 uM relative to control"}, "Rattus norvegicus [33]": {"species_on_record": "Rattus norvegicus", "test": "Inhibition of rat GABAB receptor at 10 uM relative to control"}, "Rattus norvegicus [34]": {"species_on_record": "Rattus norvegicus", "test": "Inhibition of rat GABAA central type receptor muscimol binding site at 10 uM relative to control"}}}
{"smiles": "COc1ccc(CNC(=O)c2cc(-c3cc(Cl)cc(Cl)c3)cnc2-c2cccnc2)cc1OC", "values": [{"measurement": "inhibition", "setting": "[1]", "result": 20, "unit": "%"}, {"measurement": "inhibition", "setting": "[2]", "result": 4, "unit": "%"}, {"measurement": "inhibition", "setting": "D(3) dopamine receptor", "result": 19, "unit": "%"}, {"measurement": "inhibition", "setting": "[3]", "result": -4, "unit": "%"}, {"measurement": "inhibition", "setting": "[4]", "result": 11, "unit": "%"}, {"measurement": "inhibition", "setting": "[5]", "result": 2, "unit": "%"}, {"measurement": "inhibition", "setting": "Rattus norvegicus [6]", "result": 2, "unit": "%"}, {"measurement": "inhibition", "setting": "[7]", "result": 9, "unit": "%"}, {"measurement": "inhibition", "setting": "[8]", "result": 37, "unit": "%"}, {"measurement": "inhibition", "setting": "[9]", "result": 33, "unit": "%"}, {"measurement": "inhibition", "setting": "[10]", "result": 8, "unit": "%"}, {"measurement": "inhibition", "setting": "[11]", "result": 10, "unit": "%"}, {"measurement": "inhibition", "setting": "[12]", "result": -8, "unit": "%"}, {"measurement": "inhibition", "setting": "[13]", "result": 5, "unit": "%"}, {"measurement": "inhibition", "setting": "[14]", "result": 0, "unit": "%"}, {"measurement": "inhibition", "setting": "[15]", "result": -6, "unit": "%"}, {"measurement": "Ratio Ki", "setting": "Homo sapiens", "result": 1350}, {"measurement": "inhibition", "setting": "[16]", "result": 0, "unit": "%"}, {"measurement": "inhibition", "setting": "Oryctolagus cuniculus", "result": 20, "unit": "%"}, {"measurement": "inhibition", "setting": "[17]", "result": -7, "unit": "%"}, {"measurement": "inhibition", "setting": "[18]", "result": 5, "unit": "%"}, {"measurement": "inhibition", "setting": "[19]", "result": -3, "unit": "%"}, {"measurement": "inhibition", "setting": "[20]", "result": 22, "unit": "%"}, {"measurement": "inhibition", "setting": "[21]", "result": 6, "unit": "%"}, {"measurement": "inhibition", "setting": "[22]", "result": 41, "unit": "%"}, {"measurement": "inhibition", "setting": "[23]", "result": -2, "unit": "%"}, {"measurement": "inhibition", "setting": "[24]", "result": 3, "unit": "%"}, {"measurement": "inhibition", "setting": "[25]", "result": 9, "unit": "%"}, {"measurement": "inhibition", "setting": "[26]", "result": 31, "unit": "%"}, {"measurement": "inhibition", "setting": "[27]", "result": 7, "unit": "%"}, {"measurement": "inhibition", "setting": "[28]", "result": 0, "unit": "%"}, {"measurement": "inhibition", "setting": "[29]", "result": 6, "unit": "%"}, {"measurement": "inhibition", "setting": "Rattus norvegicus [30]", "result": -6, "unit": "%"}, {"measurement": "inhibition", "setting": "[31]", "result": 1, "unit": "%"}, {"measurement": "inhibition", "setting": "[32]", "result": 6, "unit": "%"}, {"measurement": "inhibition", "setting": "Rattus norvegicus [33]", "result": 0, "unit": "%"}, {"measurement": "inhibition", "setting": "Rattus norvegicus [34]", "result": 9, "unit": "%"}]}
